Measurements: ChEMBL document CHEMBL4680120, “Novel anti-Alzheimer phenol-lipoyl hybrids: Synthesis, physico-chemical characterization, and biological evaluation” (Eur J Med Chem, 2020)
Activity calls are given as the source filed them. The rule behind the calls is not given here.

Legend:
[1] = Stability in human plasma assessed as observed rate constant by HPLC analysis; type: ADME, cell-free
How it was run: (§1)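 Compound stock added to human plasma pre-warmed to 37°C and diluted with 0.02 M phosphate buffer (pH 7.4) to 80% plasma. 100 μL samples taken over time, quenched with 200 μL cold acetonitrile, centrifuged, and supernatant analyzed by HPLC. t½ and kobs are means of three experiments.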

SH-SY5Y [2] = assay: Neuroprotective activity against amyloid beta (1 to 42)-induced toxicity in human SH-SY5Y cells assessed as increase in cell viability at 1 to 250 mg/l measured after 48 hrs by MTT assay; type: functional, cell-based; details: dose 1-250 mg/L
How it was run: (§2)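 SH-SY5Y cells grown in DMEM/F12 with 10% FBS and differentiated with retinoic acid (10 μM), seeded at 1×10^4 per well and cultured 24 h. Cells were given hybrids at 1–250 mg/L with or without Aβ1-42 (20 μM) for 48 h. MTT (5 mg/mL) added for 4 h at 37°C, DMSO solubilization, read at 570/630 nm. LDH read at 450 nm. Five independent experiments.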

Erythrocyte [3] = assay: Cytoprotective activity against H2O2-induced oxidative damage in human RBC assessed as increase in cell viability measured after 72 hrs by MTT assay; type: functional, cell-based
[4] = Stability in simulated gastric fluid at pH 1.2 assessed as relative difference measured after 60 mins in presence of pepsin by HPLC analysis; type: ADME; details: isolated protein, pH 1.2, 1 h
How it was run: (§3)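 Incubation in simulated gastric fluid (pH 1.2, pepsin) or simulated intestinal fluid (pH 6.8, pancreatin). Aliquots deproteinized with ice-cold acetonitrile, centrifuged at 4°C and 12000 rpm for 10 min, filtered, analyzed by HPLC. RD% = (Ci − Cf)/Ci × 100. Stable if RD < 5%. Means of three experiments.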

SH-SY5Y [5] = assay: Neuroprotective activity against amyloid beta (1 to 42)-induced toxicity in human SH-SY5Y cells assessed as decrease in PSENEN mRNA expression at IC50 measured after 48 hrs by SYBR green dye based RT-qPCR analysis; type: functional, cell-based
How it was run: (§4)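 Differentiated SH-SY5Y cells in 6-well plates treated 48 h with Aβ1-42 (20 μM) with or without hybrid. mRNA of AD-related genes measured by RT-qPCR, normalized to β-actin. Expressed as fold change versus untreated cells. Triplicate experiments.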

SH-SY5Y [6] = assay: Neuroprotective activity against amyloid beta (1 to 42)-induced toxicity in human SH-SY5Y cells assessed as decrease in APOE mRNA expression at IC50 measured after 48 hrs by SYBR green dye based RT-qPCR analysis; type: functional, cell-based; how it was run: as §4
SH-SY5Y [7] = assay: Neuroprotective activity against amyloid beta (1 to 42)-induced toxicity in human SH-SY5Y cells assessed as decrease in APH1alpha mRNA expression at IC50 measured after 48 hrs by SYBR green dye based RT-qPCR analysis; type: functional, cell-based; how it was run: as §4
[8] = Stability in simulated gastric fluid at pH 1.2 assessed as relative difference measured after 30 mins in presence of pepsin by HPLC analysis; type: ADME; details: isolated protein, pH 1.2, 0.5 h; how it was run: as §3
SH-SY5Y [9] = assay: Neuroprotective activity against amyloid beta (1 to 42)-induced toxicity in human SH-SY5Y cells assessed as decrease in TNFalpha mRNA expression at IC50 measured after 48 hrs by SYBR green dye based RT-qPCR analysis; type: functional, cell-based; how it was run: as §4
[10] = Half life in human plasma by HPLC analysis; type: ADME, cell-free; how it was run: as §1
SH-SY5Y [11] = assay: Neuroprotective activity against amyloid beta (1 to 42)-induced toxicity in human SH-SY5Y cells assessed as increase in PSEN mRNA expression at IC50 measured after 48 hrs by SYBR green dye based RT-qPCR analysis; type: functional, cell-based; how it was run: as §4
Erythrocyte [12] = assay: Cytoprotective activity against H2O2-induced oxidative damage in human RBC assessed as recovery of H2O2-induced cell death at 50 to 100 uM measured after 72 hrs by MTT assay relative to control; type: functional; details: dose 50-100 µM
SH-SY5Y [13] = assay: Neuroprotective activity against amyloid beta (1 to 42)-induced toxicity in human SH-SY5Y cells assessed as increase in ADAM10 mRNA expression at IC50 measured after 48 hrs by SYBR green dye based RT-qPCR analysis; type: functional, cell-based; how it was run: as §4
SH-SY5Y [14] = assay: Neuroprotective activity against amyloid beta (1 to 42)-induced apoptosis in human SH-SY5Y cells assessed as decrease in DNA fragmentation at IC50 measured after 48 hrs by Hoechst 33258 staining based fluorescence microscopic assay; type: functional, cell-based
How it was run: (§5)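 Differentiated SH-SY5Y cells, 4×10^4 per well, exposed 48 h to Aβ1-42 (20 μM) with or without hybrid. Fixed in 4% paraformaldehyde for 30 min, stained with Hoechst 33258 for 15 min. Nuclear chromatin condensation and DNA fragmentation scored by fluorescence microscopy at ×200.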

SH-SY5Y [15] = assay: Cytotoxicity against human SH-SY5Y cells assessed as reduction in cell viability at 1 to 250 mg/l measured after 48 hrs by MTT assay; type: cell-based; details: dose 1-250 mg/L; how it was run: as §2
SH-SY5Y [16] = assay: Neuroprotective activity against amyloid beta (1 to 42)-induced apoptosis in human SH-SY5Y cells assessed as decrease in DNA condensation at IC50 measured after 48 hrs by Hoechst 33258 staining based fluorescence microscopic assay; type: functional, cell-based; how it was run: as §5
Erythrocyte [17] = assay: Antioxidant activity in human RBC assessed as increase in total antioxidant capacity level up to 400 ug/ml measured after 72 hrs relative to control; type: functional; details: dose microg/ml <=400
SH-SY5Y [18] = assay: Neuroprotective activity against amyloid beta (1 to 42)-induced apoptosis in human SH-SY5Y cells assessed as necrotic cells at IC50 measured after 48 hrs by Annexin-V/Propidium iodide staining based flow cytometry (reference value: 6.99%); type: functional
SH-SY5Y [19] = assay: Neuroprotective activity against amyloid beta (1 to 42)-induced toxicity in human SH-SY5Y cells assessed as decrease in MAPT mRNA expression at IC50 measured after 48 hrs by SYBR green dye based RT-qPCR analysis; type: functional, cell-based; how it was run: as §4
SH-SY5Y [20] = assay: Neuroprotective activity against amyloid beta (1 to 42)-induced toxicity in human SH-SY5Y cells assessed as decrease in BDNF mRNA expression at IC50 measured after 48 hrs by SYBR green dye based RT-qPCR analysis; type: functional, cell-based; how it was run: as §4
SH-SY5Y [21] = assay: Neuroprotective activity against amyloid beta (1 to 42)-induced toxicity in human SH-SY5Y cells assessed as decrease in […] mRNA expression at IC50 measured after 48 hrs by SYBR green dye based RT-qPCR analysis; type: functional, cell-based; how it was run: as §4
SH-SY5Y [22] = assay: Neuroprotective activity against amyloid beta (1 to 42)-induced apoptosis in human SH-SY5Y cells assessed as late apoptotic cells at IC50 measured after 48 hrs by Annexin-V/Propidium iodide staining based flow cytometry (reference value: 33.72%); type: functional
Erythrocyte [23] = assay: Cytoprotective activity against H2O2-induced oxidative damage in human RBC assessed as increase in cell viability measured after 72 hrs by LDH release assay; type: functional, cell-based
How it was run: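 Heparinized whole blood cultured with phytohemagglutinin. Cells were co-incubated with 50 or 100 μM hybrid and H2O2 (25 μM). Viability was read by MTT: lymphocytes at 2×10^5 per well, MTT 4 h at 37°C, formazan dissolved in DMSO, absorbance 570 nm. LDH release was measured on 100 μL medium with a commercial kit. Results are relative to untreated control.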

SH-SY5Y [24] = assay: Neuroprotective activity against amyloid beta (1 to 42)-induced toxicity in human SH-SY5Y cells assessed as decrease in EGFR mRNA expression at IC50 measured after 48 hrs by SYBR green dye based RT-qPCR analysis; type: functional, cell-based; how it was run: as §4

SMILES | K [1] [h⁻¹] | Activity (SH-SY5Y [2]) | Activity (Erythrocyte [3]) | fold change (FC) [4] [%] | Activity (SH-SY5Y [5]) | Activity (SH-SY5Y [6]) | Activity (SH-SY5Y [7]) | fold change (FC) [8] [%] | Activity (SH-SY5Y [9]) | half-life [10] [h] | Activity (SH-SY5Y [11]) | Activity (Erythrocyte [12]) [%] | Activity (SH-SY5Y [13]) | Activity (SH-SY5Y [14]) | Activity (SH-SY5Y [15]) | Activity (SH-SY5Y [16]) | Activity (Erythrocyte [17]) [%] | Activity (SH-SY5Y [18]) [%] | Activity (SH-SY5Y [19]) | Activity (SH-SY5Y [20]) | further results
O=C(CCCCC1CCSS1)NCCCCCOC(=O)Cc1ccc(O)c(O)c1 (stereo not drawn) | 20.56 | Active | Dose-dependent effect | 100 | Active | Active | Active | 79.35 | Active | 0.03 | Active | 0.5 | Active | Active | Non-Toxic | Active | 32.3 | 1.04 | Active | Active | Activity (SH-SY5Y [21]): Active; Activity (SH-SY5Y [22]): 9.69%; Activity (Erythrocyte [23]): Dose-dependent effect; Activity (SH-SY5Y [24]): Active
COc1cc(/C=C/C(=O)NCCCNC(=O)CCCCC2CCSS2)ccc1O (stereo not drawn) | 0.01 | Active | Dose-dependent effect | 1.78 | Active | Active | Active | 0.43 | Active | 72.4 | Active | 0.5 | Active | Active | Non-Toxic | Active | 6.7 | 1.13 | Active | Active | Activity (SH-SY5Y [21]): Active; Activity (SH-SY5Y [22]): 9.97%; Activity (Erythrocyte [23]): Dose-dependent effect; Activity (SH-SY5Y [24]): Active
